Experimental findings from PubChem BioAssay are described below.

Test [1] in a line: hit retest on RPL19A-GFP reporter strain – cell-based, S. cerevisiae, flow cytometry, cherry picks, mother/daughter gates, confirmation (AID 2270;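 active = GFP response below 50% of the DMSO control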). The following applies: 3 h, at 10 µM, stronger effect = lower value, 100 = same GFP as DMSO wells. (In flow cytometry, cells or beads pass a laser one at a time.)
A short description of test [2]: yeast TOR pathway reporter LAP4-GFP change – cell-based, cherry picks, flow cytometry, mother/daughter gates, confirmation (AID 2271;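 active = GFP response above 150% of the DMSO control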;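 note: ratio of sample to DMSO plate mean so 100% equals DMSO level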). The following applies: S. cerevisiae LAP4-GFP strain, 3 h, at 10 µM, stronger effect = higher value, 100 means same as DMSO control. The essentials: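 System: Alexa 633-stained baker's yeast GFP-fusion strain; quantity: 0.2 OD600 cells; timing: compound exposure 3 h at 30 °C, end-over-end rotation; detection: HT flow cytometry, GFP fluorescence channel; measure: per-gate (all, mother, daughter) GFP response vs DMSO; control set: DMSO-only negative wells, rapamycin 400 ng/mL positive wells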

Test [3] is described as follows: TOR pathway reporter MEP2-GFP, retest of hits – S. cerevisiae, flow cytometry GFP, cherry picks, confirmation (AID 2272;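 active = GFP response above 150% of the DMSO control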;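 note: ratio of well signal to plate DMSO mean so 100% equals DMSO level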). To be noted: S. cerevisiae MEP2-GFP strain, 3 h, at 10 µM, stronger effect = higher value.
Test [4] in a line: yeast AGP1-GFP fluorescence change, single-dose – cell-based, flow cytometry, S. cerevisiae, cherry picks, confirmation (AID 2273).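 Note: median GFP channel fluorescence over the whole cell population gate.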 To be noted: S. cerevisiae AGP1-GFP strain, 3 h, at 10 µM.
Test [5] in a line: TOR pathway CIT2 reporter hit retest – S. cerevisiae, GFP fusion, cherry picks, mother/daughter gates, confirmation (AID 2274). To be noted: S. cerevisiae CIT2-GFP strain, flow cytometry, 3 h, at 10 µM, stronger effect = higher value.
Setting [6] is: measured here: daughter cell gate.
Where [7] appears, read: measured here: mother cell gate.
Where [8] appears, read: measured here: daughter cell gate response.
The mark [9] stands for this setting: measured here: mother cell gate response.

SMILES strings stand for the structures. Activity calls are given as the source filed them.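 Rule for the calls, unless noted: active = GFP response above 150% of the DMSO level; inconclusive = fewer than 70 events counted for a yeast strain; inactive = the rest.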

On to `COC(=O)CCS(=O)(=O)c1nc(-c2ccccc2)cc(C(F)(F)F)n1`, for which the GFP response vs DMSO in test [1] is 100% (inactive); in test [1] (setting [6]), 102%; in test [1] (setting [7]), 95.8%; in test [3], 136% (inactive). Also, the values for the GFP response relative to DMSO in test [2], in test [2] (setting [8]) and in test [2] (setting [9]) were 168% (active), 161% and 170%, respectively. The GFP response, % of DMSO in test [4] is 130% (inactive); in test [5] it was 102% (inactive); in test [5] (setting [6]), 110%; in test [5] (setting [7]), 93.7%.

Consider `N#Cc1nccnc1S(=O)(=O)c1cccs1`, for which the GFP response vs DMSO was 96.2% (inactive) in test [1], 99.5% in test [1] (setting [6]), 94.6% in test [1] (setting [7]) and 106% (inactive) in test [3]. The values for the GFP response relative to DMSO in test [2], in test [2] (setting [8]) and in test [2] (setting [9]) were 166% (active), 149% and 162%, respectively. The GFP response, % of DMSO in test [4] is 96.1% (inactive); in test [5] it was 103% (inactive); in test [5] (setting [6]) it was 103%; in test [5] (setting [7]), 98.2%.

For `CC(=O)Nc1ccc(NC(=O)c2nc(S(=O)(=O)Cc3cccc(C)c3)ncc2Cl)cc1`, the GFP response vs DMSO in test [1] was 102% (inactive); in test [1] (setting [6]) it was 99.5%; in test [1] (setting [7]), 103%; in test [3], 100% (inactive). Also, the GFP response relative to DMSO in test [2] is 93.8% (inactive); in test [2] (setting [8]), 97.2%; in test [2] (setting [9]), 95.2%. The GFP response, % of DMSO is 97.4% (inactive) in test [4], 104% (inactive) in test [5], 103% in test [5] (setting [6]) and 105% in test [5] (setting [7]).

`CC(C(=O)NCCc1ccc(F)cc1)N1CCN(Cc2ccccc2)CC1` (configuration not stated): the GFP response vs DMSO in test [1] is 96.5% (inactive); in test [1] (setting [6]), 97%; in test [1] (setting [7]), 96.8%; in test [3] it was 102% (inactive). In addition, the GFP response relative to DMSO is 98.7% (inactive) in test [2], 100% in test [2] (setting [8]) and 101% in test [2] (setting [9]). In addition, the GFP response, % of DMSO in test [4] was 98.5% (inactive); in test [5] it was 95.2% (inactive); in test [5] (setting [6]), 96.5%; in test [5] (setting [7]), 95.5%.

For the compound `COC(=O)Nc1c(-c2ccccc2)nc2ccccn12`, the GFP response vs DMSO is 99.4% (inactive) in test [1], 98.1% in test [1] (setting [6]), 98.9% in test [1] (setting [7]) and 98.3% (inactive) in test [3]. The GFP response relative to DMSO was 107% (inactive) in test [2], 106% in test [2] (setting [8]) and 105% in test [2] (setting [9]). Further, the GFP response, % of DMSO is 93.7% (inactive) in test [4], 101% (inactive) in test [5], 99.1% in test [5] (setting [6]) and 101% in test [5] (setting [7]).

As for `CC(=O)Nc1ccc(NC(=O)c2ccccc2F)cc1`, the GFP response vs DMSO in test [1] was 99.8% (inactive); in test [1] (setting [6]), 100%; in test [1] (setting [7]) it was 98.6%; in test [3], 99% (inactive). Also, the GFP response relative to DMSO in test [2] was 94.4% (inactive); in test [2] (setting [8]), 94.2%; in test [2] (setting [9]), 94.1%. For the same compound, the GFP response, % of DMSO in test [4] was 100% (inactive); in test [5], 103% (inactive); in test [5] (setting [6]), 101%; in test [5] (setting [7]), 99.3%.

In the case of `COCCn1c(=N)c(C(=O)NCc2ccco2)cc2c(=O)n3ccccc3nc21`, the GFP response vs DMSO in test [1] is 100% (inactive); in test [1] (setting [6]), 95.3%; in test [1] (setting [7]), 93.5%; in test [3], 95.2% (inactive). The values for the GFP response relative to DMSO in test [2], in test [2] (setting [8]) and in test [2] (setting [9]) were 96.5% (inactive), 96% and 86.3%, respectively. The GFP response, % of DMSO was 102% (inactive) in test [4], 100% (inactive) in test [5], 97.6% in test [5] (setting [6]) and 97.1% in test [5] (setting [7]).

Take `CC(C)NC(=O)c1ccccc1-c1nc(-c2ccccc2Cl)no1`: the GFP response vs DMSO in test [1] was 97.2% (inactive); in test [1] (setting [6]), 96.7%; in test [1] (setting [7]), 98%; in test [3], 97.8% (inactive). The GFP response relative to DMSO in test [2] was 107% (inactive); in test [2] (setting [8]), 103%; in test [2] (setting [9]) it was 108%. The GFP response, % of DMSO in test [4] was 98.5% (inactive); in test [5], 91.3% (inactive); in test [5] (setting [6]), 93.2%; in test [5] (setting [7]) it was 90.2%.

Consider `CC(=O)N(C1=C(Cl)C(=O)c2ccccc2C1=O)C1CCCCC1`, for which the GFP response vs DMSO in test [1] was 22.6% (active); in test [1] (setting [6]), 92.8%; in test [1] (setting [7]), 23.1%; in test [3], 97.8% (inactive). For the same compound, the GFP response relative to DMSO in test [2] was 72.2% (inactive); in test [2] (setting [8]) it was 113%; in test [2] (setting [9]) it was 73.7%. Besides, the GFP response, % of DMSO in test [4] was 34.1% (inactive); in test [5], 69.1% (inactive); in test [5] (setting [6]), 93.2%; in test [5] (setting [7]), 54.7%.

For the compound `Cc1ccccc1OC1CCN(C(=O)C2CCC(=O)N(C3CCCC3)C2)CC1` (configuration not stated), the GFP response vs DMSO in test [1] is 97.6% (inactive); in test [1] (setting [6]), 98.4%; in test [1] (setting [7]), 97.7%; in test [3], 105% (inactive). Also, the GFP response relative to DMSO in test [2] is 101% (inactive); in test [2] (setting [8]), 99.2%; in test [2] (setting [9]), 99.3%. For the same compound, the GFP response, % of DMSO in test [4] is 96.6% (inactive); in test [5] it was 95.5% (inactive); in test [5] (setting [6]) it was 95.4%; in test [5] (setting [7]), 95%.

In the case of `O=C(c1c(F)cccc1F)N1CCN(c2ccccc2F)CC1`, the GFP response vs DMSO is 99.4% (inactive) in test [1], 99.1% in test [1] (setting [6]), 98.4% in test [1] (setting [7]) and 100% (inactive) in test [3]. Besides, the figures for the GFP response relative to DMSO in test [2], in test [2] (setting [8]) and in test [2] (setting [9]) were 103% (inactive), 102% and 103%, respectively. Also, the GFP response, % of DMSO in test [4] is 92.1% (inactive); in test [5] it was 107% (inactive); in test [5] (setting [6]), 106%; in test [5] (setting [7]), 106%.

`COC(=O)c1cc(NC(=O)c2c(Cl)nc3sccn23)cc(C(=O)OC)c1`: the GFP response vs DMSO in test [1] is 97% (inactive); in test [1] (setting [6]), 98.6%; in test [1] (setting [7]) it was 96.9%; in test [3], 102% (inactive). In addition, the GFP response relative to DMSO is 92.8% (inactive) in test [2], 92.8% in test [2] (setting [8]) and 92.9% in test [2] (setting [9]). Moreover, the GFP response, % of DMSO in test [4] was 90% (inactive); in test [5], 99.7% (inactive); in test [5] (setting [6]), 101%; in test [5] (setting [7]) it was 99.7%.

Turning to `CCNC(=O)/C(C#N)=C/c1c(N(Cc2ccccc2)Cc2ccccc2)nc2ccccn2c1=O`, the GFP response vs DMSO in test [1] is 101% (inactive); in test [1] (setting [6]), 101%; in test [1] (setting [7]) it was 102%; in test [3] it was 110% (inactive). The GFP response relative to DMSO in test [2] is 102% (inactive); in test [2] (setting [8]), 101%; in test [2] (setting [9]), 103%. In addition, the GFP response, % of DMSO is 99.3% (inactive) in test [4], 105% (inactive) in test [5], 108% in test [5] (setting [6]) and 104% in test [5] (setting [7]).

In the case of `CCOC(=O)C1CCCN(c2nc3c(C)cccn3c(=O)c2/C=C(\C#N)C(=O)NCc2ccco2)C1` (configuration not stated), the GFP response vs DMSO in test [1] was 102% (inactive); in test [1] (setting [6]) it was 101%; in test [1] (setting [7]), 101%; in test [3], 114% (inactive). Also, the results for the GFP response relative to DMSO in test [2], in test [2] (setting [8]) and in test [2] (setting [9]) were 101% (inactive), 102% and 99.5%, respectively. In addition, the GFP response, % of DMSO in test [4] was 95.2% (inactive); in test [5], 104% (inactive); in test [5] (setting [6]), 104%; in test [5] (setting [7]), 100%.

On to `CCN(CC(O)Cn1c2ccccc2c2ccccc21)S(=O)(=O)c1ccc(F)cc1` (configuration not stated), for which the GFP response vs DMSO in test [1] is 96% (inactive); in test [1] (setting [6]), 96.5%; in test [1] (setting [7]), 96.7%; in test [3], 97.5% (inactive). Also, the GFP response relative to DMSO in test [2] was 108% (inactive); in test [2] (setting [8]), 107%; in test [2] (setting [9]), 108%. For the same compound, the GFP response, % of DMSO in test [4] was 95.8% (inactive); in test [5], 96.4% (inactive); in test [5] (setting [6]), 96.4%; in test [5] (setting [7]) it was 94.5%.

On to `O=C(Nc1nc(-c2ccccc2)cs1)c1cccs1`, for which the GFP response vs DMSO in test [1] was 99.7% (inactive); in test [1] (setting [6]), 94.2%; in test [1] (setting [7]) it was 101%; in test [3] it was 93.5% (inactive). Besides, the GFP response relative to DMSO in test [2] was 101% (inactive); in test [2] (setting [8]) it was 100%; in test [2] (setting [9]), 106%. In addition, the GFP response, % of DMSO in test [4] was 86.9% (inactive); in test [5] it was 97.8% (inactive); in test [5] (setting [6]), 94.8%; in test [5] (setting [7]), 98.7%.

As for `CCCc1[nH]nc2c1C(c1cc(OC)ccc1F)C(C#N)=C(N)O2` (configuration not stated), the GFP response vs DMSO is 98% (inactive) in test [1], 99.3% in test [1] (setting [6]), 97.7% in test [1] (setting [7]) and 96.8% (inactive) in test [3]. The GFP response relative to DMSO was 101% (inactive) in test [2], 101% in test [2] (setting [8]) and 100% in test [2] (setting [9]). Besides, the GFP response, % of DMSO is 101% (inactive) in test [4], 105% (inactive) in test [5], 103% in test [5] (setting [6]) and 104% in test [5] (setting [7]).
